Experimental data as given in ChEMBL document CHEMBL1649293, “Susceptibilities of human cytomegalovirus clinical isolates and other herpesviruses to new acetylated, tetrahalogenated benzimidazole D-ribonucleosides” (Antimicrob Agents Chemother, 2009).
Calls of active or inactive are those of the source. The rule behind the calls is not given here.

How the values were obtained:
[1] = Cytotoxicity against mouse NIH/3T3 cells after 8 days by XTT assay; type: cell-based, NIH3T3
Outline: (§1)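 XTT cell-proliferation read-out after 8 days of exposure at 37°C to varied drug concentrations. Absorbance was read at 492 nm against 650 nm reference, 4 h after adding XTT labeling mixture. CC50 was determined.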

Human betaherpesvirus 5 [2] = assay: Antiviral activity against ganciclovir-resistant HCMV infected in HFF assessed as reduction in viral plaque formation after 8 days by microscopy; type: functional, organism-based; conditions: Human betaherpesvirus 5, 192 h
Outline: (§2)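 HFF (1 × 10^5/well) infected with GCV-sensitive or GCV-resistant clinical isolates at MOI 0.01. After 1 h, inoculum replaced by methyl cellulose overlay with DMEM, 3% FCS and compound dilutions in duplicate. Incubation 8 days at 37°C, then crystal violet staining and plaque counting by microscope. EC50 derived relative to untreated cells.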

Human betaherpesvirus 5 [3] = assay: Antiviral activity against ganciclovir-sensitive HCMV infected in HFF assessed as formation of viral capsid type C at 10 uM measured after 72 hrs postinfection by electron microscopy; type: functional
Outline: (§3)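 HFF (1 × 10^6) infected with GCV-sensitive or GCV-resistant clinical isolates at MOI 1, with or without 10 μM compound. Cells fixed 72 h p.i., embedded, thin-sectioned, and examined by transmission EM at 120 kV. Nuclear A, B and C capsids counted.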

Human alphaherpesvirus 1 = assay: Antiviral activity against Herpes simplex virus 1 KOS infected in HFF assessed as viral plaque formation at 5 uM after 8 days by microscopy relative to control; type: functional
Outline: (§4)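 Plaque reduction with compound at a single concentration of 5 μM. After infection, plaques were counted under a microscope, and inhibition was expressed relative to untreated infected cells.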

Human betaherpesvirus 5 [4] = assay: Antiviral activity against ganciclovir-sensitive HCMV infected in HFF assessed as cleavage of viral DNA concatemer at 30 uM measured after 72 hrs postinfection by […]; type: functional, organism-based
Outline: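 HFF (1 × 10^6) infected with a GCV-sensitive clinical isolate at MOI 1 in the presence of 30 μM compound. DNA was harvested at 72 h p.i. and separated by PFGE in 1% low-melting agarose (15–110 s, 150 V, 27 h). Cleavage into unit-length genomes was judged after ethidium bromide staining.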

Human betaherpesvirus 5 [5] = assay: Antiviral activity against ganciclovir-resistant HCMV infected in HFF assessed as formation of viral capsid type C at 10 uM measured after 72 hrs postinfection by electron microscopy; type: functional; outline: as §3
Human betaherpesvirus 5 [6] = assay: Antiviral activity against ganciclovir-resistant HCMV infected in HFF assessed as cleavage of viral DNA concatemer at 30 uM measured after 72 hrs postinfection by […]; type: functional, organism-based
[7] = Selectivity index, ratio of CC50 for HFF to EC50 for ganciclovir-resistant HCMV infected in HFF
Outline: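 CC50 in HFF (5 × 10^4/well) after 8 days at 37°C with drug dilutions, read by XTT (4 h, A492 with 650 nm reference). EC50 from 8-day plaque reduction in HFF infected with GCV-resistant clinical isolate at MOI 0.01 under methyl cellulose, duplicates, crystal violet staining.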

Human betaherpesvirus 5 [8] = assay: Antiviral activity against ganciclovir-sensitive HCMV infected in HFF assessed as formation of viral capsid type B at 10 uM measured after 72 hrs postinfection by electron microscopy; type: functional; outline: as §3
Human betaherpesvirus 5 [9] = assay: Antiviral activity against HCMV AD169 infected in HFF assessed as viral plaque formation at 5 uM after 8 days by microscopy relative to control; type: functional; outline: as §4
[10] = Cytotoxicity against HFF after 8 days by XTT assay; type: cell-based; conditions: human, HFF cells
Outline: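 XTT proliferation assay: HFF seeded at 5 × 10^4/well were exposed to a range of drug concentrations for 8 days at 37°C. XTT labeling mixture was then added for 4 h, and absorbance was read at 492 nm (reference 650 nm). CC50 was derived.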

[11] = tested on: Murid betaherpesvirus 1 (mouse cytomegalovirus); assay: Antiviral activity against MCMV Smith infected in NIH 3T3 assessed as viral plaque formation at 5 uM after 8 days by microscopy relative to control
Human alphaherpesvirus 3 = assay: Antiviral activity against VZV OKA infected in HFF assessed as viral plaque formation at 5 uM after 8 days by microscopy relative to control; type: functional; outline: as §4
[12] = Cytotoxicity against rat Rat2 cells after 8 days by XTT assay; type: cell-based; outline: as §1
Human betaherpesvirus 5 [13] = assay: Antiviral activity against ganciclovir-sensitive HCMV infected in HFF assessed as reduction in viral plaque formation after 8 days by microscopy; type: functional, organism-based; conditions: Human betaherpesvirus 5, 192 h; outline: as §2
Human betaherpesvirus 5 [14] = assay: Antiviral activity against ganciclovir-resistant HCMV infected in HFF assessed as formation of viral capsid type B at 10 uM measured after 72 hrs postinfection by electron microscopy; type: functional; outline: as §3
Human betaherpesvirus 5 [15] = assay: Antiviral activity against ganciclovir-resistant HCMV infected in HFF assessed as formation of viral capsid type A at 10 uM measured after 72 hrs postinfection by electron microscopy; type: functional; outline: as §3
[16] = Selectivity index, ratio of CC50 for HFF to EC50 for ganciclovir-sensitive HCMV infected in HFF
Human betaherpesvirus 5 [17] = assay: Antiviral activity against ganciclovir-sensitive HCMV infected in HFF assessed as formation of viral capsid type A at 10 uM measured after 72 hrs postinfection by electron microscopy; type: functional; outline: as §3
Human betaherpesvirus 5 [18] = assay: Antiviral activity against ganciclovir-resistant HCMV infected in HFF assessed as cleavage of viral DNA concatemer at 10 uM measured after 72 hrs postinfection by […]; type: functional, organism-based
Human betaherpesvirus 5 [19] = assay: Antiviral activity against ganciclovir-sensitive HCMV infected in HFF assessed as cleavage of viral DNA concatemer at 10 uM measured after 72 hrs postinfection by […]; type: functional, organism-based
Outline: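 HFF (1 × 10^6) infected with a GCV-sensitive clinical isolate at MOI 1 and treated with 10 μM compound. DNA was isolated 72 h p.i. and run by pulsed-field electrophoresis on 1% low-melting agarose (15–110 s pulses, 150 V, 27 h). Unit-length versus concatemeric DNA was viewed by ethidium bromide staining. Mock- and AD169-infected cells served as controls.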

| SMILES | CC50 at 192 h [1] | EC50 (Human betaherpesvirus 5 [2]) | Activity (Human betaherpesvirus 5 [3]) | Activity (Human alphaherpesvirus 1) | Activity (Human betaherpesvirus 5 [5]) | Ratio CC50/EC50 [7] | Activity (Human betaherpesvirus 5 [8]) | Activity (Human betaherpesvirus 5 [9]) | CC50 at 192 h [10] | Activity [11] | Activity (Human alphaherpesvirus 3) | CC50 at 192 h [12] | EC50 (Human betaherpesvirus 5 [13]) | Activity (Human betaherpesvirus 5 [14]) | Activity (Human betaherpesvirus 5 [15]) | Ratio CC50/EC50 [16] | Activity (Human betaherpesvirus 5 [17]) | other results |
| --- | --- | --- | --- | --- | --- | --- | --- | --- | --- | --- | --- | --- | --- | --- | --- | --- | --- | --- |
| CC(=O)OC[C@H]1O[C@@H](n2c(Br)nc3c(Cl)c(Cl)c(Cl)cc32)[C@H](OC(C)=O)[C@@H]1OC(C)=O | 15.1 µM | 0.5 µM | 28.8% | 76.6% | 24% | 55.8 | 60.5% | 0.42% | 27.9 µM | 70.8% | 26.1% | 14.5 µM | 0.33 µM | 60.7% | 15.3% | 121 | 10.7% | Activity (Human betaherpesvirus 5 [4]): Active; Activity (Human betaherpesvirus 5 [6]): Active |
| OC[C@H]1O[C@@H](n2c(Br)nc3cc(Cl)c(Cl)cc32)[C@H](O)[C@@H]1O | 88.1 µM | 0.47 µM | 21.4% | 46.6% | 31.2% | 667 | 67.2% | 0.34% | 314 µM | 41.6% | 31.6% | 136 µM | 0.35 µM | 55% | 13.8% | 896 | 13.6% |  |
| CC(=O)OC[C@H]1O[C@@H](n2c(Cl)nc3c(Cl)c(Cl)c(Cl)cc32)[C@H](OC(C)=O)[C@@H]1OC(C)=O | 39.6 µM | 0.15 µM | 13.3% |  | 29.9% | 445 | 76.4% | 0.25% | 66.7 µM | 68.3% | 31.1% | 19.2 µM | 0.34 µM | 61.5% | 8.6% | 202 | 10.5% | Activity (Human betaherpesvirus 5 [18]): Active; Activity (Human betaherpesvirus 5 [19]): Active |
